Laboratory results published in ChEMBL document CHEMBL3351250, “Modified salicylanilide and 3-phenyl-2H-benzo[e][1,3]oxazine-2,4(3H)-dione derivatives as novel inhibitors of osteoclast differentiation and bone resorption” (J Med Chem, 2014).
Activity calls are given as the source filed them. The rule behind the calls is not given here.

Experiments:
RAW264.7 [1] = test: Inhibition of RANKL-induced osteoclastogenesis in mouse RAW264.7 cells assessed as TRAP+ multinucleated cells level at […] incubated for 4 days by TRAP staining assay; format: functional; set-up: scale not given: the % may be the effect or the level left
[2] = Cytotoxicity against mouse RAW264.7 cells assessed as reduction in survival rate after 24 hrs by MTT assay; format: cell-based
Summary of the method: (§1)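 Cells at 1 × 10⁴/well in DMEM + 10% FBS, exposed to compounds for 24 h at 37 °C, 5% CO₂. After PBS washes, MTT (0.5 mg/mL in medium) added for 1 h at 37 °C; formazan dissolved in DMSO, absorbance read at 540 nm. Viability expressed as % of DMSO control; CC₅₀ is the concentration giving 50% loss of mean viability (N = 3).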

RAW264.7 [3] = test: Inhibition of RANKL-induced TRAP mRNA expression in mouse RAW264.7 cells at 5 to […] pre-treated for 1 hr before RANKL stimulation measured after 24 to 48 hrs by RT-PCR method; format: functional, cell-based
RAW264.7 [4] = test: Inhibition of RANKL-induced NFkappaB protein expression in mouse RAW264.7 cells nuclear extracts at 5 to […] pre-treated for 1 hr before RANKL stimulation measured after 24 hrs by Western blotting method; format: functional, cell-based
RAW264.7 [5] = test: Cytotoxicity against mouse RAW264.7 cells assessed as survival rate at 5 and 10 uM after 24 hrs by MTT assay; format: cell-based; conditions: raw264.7, 24 h; summary of the method: as §1
RAW264.7 [6] = test: Inhibition of RANKL-induced NFATc1 mRNA expression in mouse RAW264.7 cells at 5 to […] pre-treated for 1 hr before RANKL stimulation measured after 24 to 48 hrs by RT-PCR method; format: functional, cell-based
RAW264.7 [7] = test: Inhibition of RANKL-induced osteoclastogenesis in mouse RAW264.7 cells assessed as reduction in TRAP activity incubated for 4 days by TRAP staining assay; format: functional, cell-based; conditions: for IC50: RAW264.7, 96 h
Summary of the method: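 RAW264.7 cells were RANKL-differentiated (100 ng/mL recombinant soluble murine RANKL in α-MEM/10% FBS, compounds at various concentrations, 4 days, medium changed day 2). TRAP activity was read with 2 mg/mL 4-nitrophenyl phosphate in 0.09 M citrate buffer for 15 min at 37 °C, stopped with 0.1 N NaOH. Expressed as % of RANKL-only; IC50 is 50% inhibition.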

RAW264.7 [8] = test: Inhibition of RANKL-induced NFATc1 protein expression in mouse RAW264.7 cells nuclear extracts assessed as NFATc1 level at 5 uM pre-treated for 1 hr before RANKL stimulation measured after 24 hrs by Western blotting method relative to TBP protein; format: functional
Summary of the method: (§2)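 Cells (1 × 10⁶ per 6 cm plate) attached 24 h in DMEM/10% FBS. Pretreated with compound in α-MEM/10% FBS for 1 h, then RANKL 100 ng/mL for 24 h. Nuclear extracts (18 μg) run on 12% SDS-PAGE and blotted with monoclonal anti-NFATc1 or anti-NF-κB (1:1000, 12 h, 4 °C) plus HRP secondary, ECL detection. Band signal normalized to TATA-box binding protein.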

RAW264.7 [9] = test: Inhibition of RANKL-induced NFATc1 protein expression in mouse RAW264.7 cells nuclear extracts assessed as NFATc1 level at […] pre-treated for 1 hr before RANKL stimulation measured after 24 hrs by Western blotting method relative to TBP protein; format: functional
RAW264.7 [10] = test: Inhibition of RANKL-induced bone resorption in mouse RAW264.7 cells incubated for 4 days by toluidine blue staining based pit formation assay; format: functional, cell-based
Summary of the method: (§3)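 Seeded at 1 × 10⁴/well onto dentine slices in α-MEM/10% FBS with 100 ng/mL RANKL plus compound. Medium with compound renewed every 2 days. On day 4, cells removed with 1 M ammonium hydroxide, slices stained with 0.1% toluidine blue, pits imaged by light microscopy. Resorbed area expressed as fraction of total area; significance versus the RANKL-only group.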

RAW264.7 [11] = test: Inhibition of RANKL-induced DC-STAMP mRNA expression in mouse RAW264.7 cells at 5 to […] pre-treated for 1 hr before RANKL stimulation measured after 24 to 48 hrs by RT-PCR method; format: functional, cell-based
RAW264.7 [12] = test: Inhibition of RANKL-induced osteoclastogenesis in mouse RAW264.7 cells assessed as TRAP+ multinucleated cells level at 5 uM incubated for 4 days by TRAP staining assay; format: functional; set-up: scale not given: the % may be the effect or the level left
Summary of the method: (§4)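 Cells plated at 1 × 10³ (96-well) or 5 × 10⁴ (48-well) in α-MEM with 10% FBS, 2 mM […], 100 ng/mL recombinant murine RANKL and compound for 4 days; medium changed on day 2. Fixed in acetone/citrate/formaldehyde for 5 min and TRAP-stained. TRAP⁺ cells with >5 nuclei counted by light microscopy, expressed as % of the RANKL-only group.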

RAW264.7 [13] = test: Inhibition of RANKL-induced NFATc1 protein expression in mouse RAW264.7 cells nuclear extracts at 5 to […] pre-treated for 1 hr before RANKL stimulation measured after 24 hrs by Western blotting method; format: functional, cell-based
RAW264.7 [14] = test: Inhibition of RANKL-induced MMP9 mRNA expression in mouse RAW264.7 cells at 5 to […] pre-treated for 1 hr before RANKL stimulation measured after 24 to 48 hrs by RT-PCR method; format: functional, cell-based
[15] = Toxicity in mouse MC3T3-E1 cells assessed as effect on osteoblast differentiation by measuring ECM calcification activity at […] incubated for 14 days in presence of beta-glycerol phosphate and ascorbic acid by Alizarin red S staining method; format: cell-based; conditions: mc3t3-e1, 336 h
RAW264.7 [16] = test: Inhibition of RANKL-induced osteoclastogenesis in mouse RAW264.7 cells assessed as TRAP+ multinucleated cells level at 10 uM incubated for 4 days by TRAP staining assay; format: functional; set-up: scale not given: the % may be the effect or the level left; summary of the method: as §4
RAW264.7 [17] = test: Inhibition of RANKL-induced osteoclastogenesis in mouse RAW264.7 cells assessed as TRAP+ multinucleated cells level incubated for 4 days by TRAP staining assay; format: functional, cell-based; conditions: RAW264.7, 96 h
Summary of the method: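 RAW264.7 cells in α-MEM with 10% FBS, 2 mM […], 100 ng/mL recombinant soluble murine RANKL and a range of compound concentrations for 4 days, with medium changed on day 2. Cells fixed in acetone/citrate/formaldehyde for 5 min and TRAP-stained. Cells with >5 nuclei counted by light microscopy and expressed as % of RANKL-only; IC50 is 50% inhibition.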

RAW264.7 [18] = test: Inhibition of RANKL-induced NFkappaB protein expression in mouse RAW264.7 cells nuclear extracts assessed as NFkappaB level at […] pre-treated for 1 hr before RANKL stimulation measured after 24 hrs by Western blotting method relative to TBP protein; format: functional
RAW264.7 [19] = test: Inhibition of RANKL-induced cathepsin K mRNA expression in mouse RAW264.7 cells at 5 to […] pre-treated for 1 hr before RANKL stimulation measured after 24 to 48 hrs by RT-PCR method; format: functional, cell-based
RAW264.7 [20] = test: Inhibition of RANKL-induced c-fos mRNA expression in mouse RAW264.7 cells at 5 to […] pre-treated for 1 hr before RANKL stimulation measured after 24 to 48 hrs by RT-PCR method; format: functional, cell-based
RAW264.7 [21] = test: Inhibition of RANKL-induced NFkappaB protein expression in mouse RAW264.7 cells nuclear extracts assessed as NFkappaB level at 5 uM pre-treated for 1 hr before RANKL stimulation measured after 24 hrs by Western blotting method relative to TBP protein; format: functional; summary of the method: as §2
RAW264.7 [22] = test: Inhibition of RANKL-induced bone resorption in mouse RAW264.7 cells assessed as reduction in resorbed area at 2.5 to 10 uM incubated for 4 days by toluidine blue staining based pit formation assay; format: functional, cell-based; summary of the method: as §3
[23] = Toxicity in mouse MC3T3-E1 cells assessed as effect on osteoblast differentiation by measuring ALP activity at […] incubated for 14 days in presence of beta-glycerol phosphate and ascorbic acid; format: cell-based; conditions: mc3t3-e1, 336 h
[24] = Cytotoxicity against mouse RAW264.7 cells assessed as survival rate at 10 uM after 24 hrs by MTT assay; format: cell-based; conditions: read-out: Activity; summary of the method: as §1
RAW264.7 [25] = test: Inhibition of RANKL-induced osteoclastogenesis in mouse RAW264.7 cells assessed as TRAP+ multinucleated cells level at 2.5 uM incubated for 4 days by TRAP staining assay; format: functional; set-up: scale not given: the % may be the effect or the level left; summary of the method: as §4

| Compound | Activity (RAW264.7 [1]) [%] | CC50 at 24 h [2] [µM] | inhibition (RAW264.7 [3]) | inhibition (RAW264.7 [4]) | Activity (RAW264.7 [5]) | inhibition (RAW264.7 [6]) | inhibition (RAW264.7 [7]) | IC50 (RAW264.7 [7]) [µM] | fold change (FC) (RAW264.7 [8]) | fold change (FC) (RAW264.7 [9]) | inhibition (RAW264.7 [10]) | inhibition (RAW264.7 [11]) | Activity (RAW264.7 [12]) [%] | inhibition (RAW264.7 [13]) | inhibition (RAW264.7 [14]) | Activity [15] | Activity (RAW264.7 [16]) [%] | IC50 (RAW264.7 [17]) [µM] | fold change (FC) (RAW264.7 [18]) | inhibition (RAW264.7 [19]) | other results |
| --- | --- | --- | --- | --- | --- | --- | --- | --- | --- | --- | --- | --- | --- | --- | --- | --- | --- | --- | --- | --- | --- |
| O=c1oc2ccccc2c(=O)n1-c1ccc(Cl)cc1F | 45.9 | 26.5 | Dose-dependent effect | Dose-dependent effect | Non-toxic | Active | Dose-dependent effect | 10.6 | 0.99 | 0.76 | Dose-dependent effect | Active | 74.6 | Dose-dependent effect | Dose-dependent effect | Non-toxic | 19.7 | 7.1 | 0.73 | Dose-dependent effect | inhibition (RAW264.7 [20]): Active; fold change (FC) (RAW264.7 [21]): 0.77; inhibition (RAW264.7 [22]): Active; Activity [23]: Non-toxic; viability at 24 h, 10 µM [24]: 97.9% |
| O=c1oc2ccccc2c(=O)n1-c1ccc(I)cc1F | 29.1 | 23.6 | Dose-dependent effect | Dose-dependent effect | Non-toxic | Active | Dose-dependent effect | 7.3 | 0.76 | 0.72 | Dose-dependent effect | Active | 49.1 | Dose-dependent effect | Dose-dependent effect | Non-toxic | 1.8 | 4.9 | 0.58 | Dose-dependent effect | Activity (RAW264.7 [25]): 74.1%; inhibition (RAW264.7 [20]): Active; fold change (FC) (RAW264.7 [21]): 0.75; inhibition (RAW264.7 [22]): Active; Activity [23]: Non-toxic; viability at 24 h, 10 µM [24]: 91.4% |
